According to paper PMC12519076 (RSC Advances, 2025):
Like-named read-outs stand apart in the source and are kept apart here.

Tests used:
[1] = assay type: in vivo, mice; conditions: for Detection in the brain: oral administration; for Detection in plasma: mice sacrificed 12 h after food intake
Procedure, shortened: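 Male C57BL/6 mice, 7 weeks old, fed a high-fat diet with 1% w/w orange peel extract for 6 weeks, with 0.65% carnitine in drinking water. Tissues were homogenized under liquid nitrogen. Tissues, plasma (cardiac puncture, EDTA) and urine were extracted in methanol with 0.1% DMSO; taxifolin was the internal standard. Separation on a C30 column with a formic acid water/acetonitrile gradient; positive ESI, SRM. Values expressed as tissue–peel ratio.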

[2] = assay type: in vivo, mice; conditions: by number of metabolites identified
Procedure, shortened: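 Male C57BL/6 mice, from 7 weeks old, given high-fat chow containing 1% w/w orange peel extract for 6 weeks, with 0.65% carnitine in water. Methanol/0.1% DMSO extracts were run by UHPLC on a C30 column at 40 °C, 0.1% formic acid water/acetonitrile gradient 2–100% B, 0.2 mL min−1, with Q-Exactive Orbitrap detection. Metabolites were assigned to parent PMFs by key-ion patterns.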

[3] = system: spatial learning impairments induced by Aβ1-42; conditions: oral administration for four weeks; cited from earlier work
acetylcholinesterase = conditions: cortex and hippocampus; cited from earlier work
[4] = following intraperitoneal administration; cited from earlier work

| SMILES | Detection in the brain [1] | Detection in the kidney [1] | Detection in the liver [1] | Detection in plasma [1] | Detection in the testes ([1]; testes) | other results |
| --- | --- | --- | --- | --- | --- | --- |
| COc1ccc(-c2cc(=O)c3c(OC)c(OC)c(OC)c(OC)c3o2)cc1OC [PMF 3, nobiletin] | found | detected | detected | detected | not detected | Urine–peel ratio relative to other non-hydroxylated PMFs ([1]; urine): approximately two times higher; Extent of metabolism among the 11 PMFs [2]: most extensively metabolized; Effect on spatial learning impairments induced by Aβ1-42, Morris water maze test [3]: prevent spatial learning impairments; Acetylcholinesterase activity (acetylcholinesterase): enhanced |
| COc1ccc(-c2oc3c(OC)c(OC)c(OC)c(OC)c3c(=O)c2OC)cc1OC [PMF 5, 3,5,6,7,8,3′,4′-heptamethoxyflavone] | found | – | detected | detected | not detected | – |
| COc1ccc(-c2cc(=O)c3c(OC)c(OC)c(OC)cc3o2)cc1OC [PMF 10, sinensetin] | found | – | detected | – | – | – |
| COc1cc(-c2cc(=O)c3c(OC)c(OC)c(OC)c(OC)c3o2)ccc1O [4′-demethylnobiletin] | – | – | – | – | – | Detection in the brain [4]: detected in the brain |
| COc1ccc(-c2oc3c(OC)c(OC)c(OC)c(O)c3c(=O)c2OC)cc1OC [PMF 11, 5-hydroxy-3,6,7,8,3′,4′-hexamethoxyflavone] | not detected | – | not detected | – | – | – |
| COc1ccc(-c2cc(=O)c3c(OC)c(OC)c(OC)c(OC)c3o2)cc1 [PMF 6, tangeretin] | found | detected | detected | detected | not detected | – |
| COc1ccc(-c2cc(=O)c3cc(OC)c(OC)c(OC)c3o2)cc1OC [PMF 1, 6,7,8,3′,4′-pentamethoxyflavone] | found | – | – | detected | detected | – |
| COc1ccc(-c2oc3c(OC)c(OC)cc(O)c3c(=O)c2OC)cc1OC [PMF 9, 5-hydroxy-3,7,8,3′,4′-pentamethoxyflavone] | not detected | – | detected | – | – | – |
| COc1ccc(-c2cc(=O)c3c(O)c(OC)c(OC)c(OC)c3o2)cc1OC [PMF 8, 5-hydroxy-6,7,8,3′,4′-pentamethoxyflavone] | not detected | detected | detected | – | detected | Feces-peel ratio relative to that of PMF 11 ([1]; feces): twice as high; Testes-to-peel ratio relative to the detected major PMFs 1 and 4 ([1]; testes): 10 to 14 times; Extent of metabolism among the 11 PMFs [2]: most extensively metabolized |
